Values after ≈ are worked out from the molar mass of the structure shown. Values joined by “and” are separate entries in the source; they are usually repeats but may differ in a detail not shown here. Identical values can stand only once. A value given as a limit tells only on which side of the number the result lay.

One data set concerns Human alphaherpesvirus 1. Put plainly: Concentration required to inhibit HSV type 1 strain 377 induced cytopathogenic affects by 50%. In kind it is functional.
Details: not given
The essentials: (§1)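 Inhibition of cytopathogenic effect caused by HSV-1 strain 377 or HSV-2 strain MS, replicating in secondary rabbit kidney cell cultures or in Vero cells. MIC₅₀ is the concentration giving 50% inhibition of virus-induced CPE. Ranges are pooled from several tests in either host cell type.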
Background: Damage to the host cells serves as the signal in cytopathic effect assays.
`Nc1nc(N)c2nnn(C3CC(O)C(CO)C3)c2n1` (stereo not given) gave an MIC50 of 2 µg/mL (≈ 7.54 µM).

Staying with this data set, now noted: Human alphaherpesvirus 1; read-out: MIC50.
Take `Nc1nc(O)c2ncn([C@@H]3C[C@H](CO)[C@@H](O)C3)c2n1`: the MIC50 is under 0.3 µg/mL.

As to `Cc1cn(C2CC(CO)C(O)C2O)c(=O)[nH]c1=O` (stereo not given), the MIC50 was 0.8 µg/mL (≈ 3.12 µM).

For the molecule `Nc1nc(O)c2nnn(C3CC(O)C(CO)C3)c2n1` (stereo not given), the MIC50 turned out to be 0.6 µg/mL (≈ 2.25 µM).

With `Nc1nc(N)c2nnn(C3CC(O)C(CO)C3)c2n1` (stereo not given), the MIC50 was under 3.2 µg/mL.

The next data set relates to Mus musculus. Put plainly: Antineoplastic activity of compound in mice inoculated with 10e 5 L1210 leukemia cells was measured as T/C after ip administration of 100 mg/kg. The format is functional. To be noted: route intraperitoneal. The method, boiled down: (§2)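 L1210 leukemia, 10⁵ cells inoculated intraperitoneally into mice on day 0, following NCI protocols. Compound given intraperitoneally as a solution or suspension once daily on days 1-9. T/C % compares lifespan of treated mice with untreated leukemic control mice.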
What is called T/C is the result in the treated group divided by that in the control group, in per cent. Take `Nc1nc(N)c2nnn(C3CC(O)C(CO)C3)c2n1` (stereo not given): the T/C turned out to be 96%.

Test system in another data set: not listed separately
As to the kind of experiment: Compound was evaluated for cytotoxicity to KB cells (derived from human epidermoid carcinoma). In kind it is cell-based. To be noted: read-out: ED50 (the source's name). The essentials:
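KB cells grown in culture and tested under the National Cancer Institute cytotoxicity protocol. The value is reported as ED50 in mcg/mL.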
In the case of `Nc1nc(O)c2ncn([C@@H]3C[C@H](CO)[C@@H](O)C3)c2n1`, the CC50 stood at 95 µg/mL (≈ 358 µM).

Turning to `Nc1nc(O)c2nnn(C3CC(O)C(CO)C3)c2n1` (stereo not given), the CC50 is over 100 µg/mL.

For the molecule `Nc1nc(N)c2nnn(C3CC(O)C(CO)C3)c2n1` (stereo not given), the CC50 was over 100 µg/mL.

In a further data set the test system is L1210. As to the kind of experiment: Antineoplastic activity of compound in mice inoculated with 10e 5 L1210 leukemia cells was measured as weight change after ip administration of 200 mg/kg. The format is functional, Mus musculus. The following applies: route intraperitoneal. The method, boiled down: (§3)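 Mice received 10⁵ L1210 leukemia cells ip on day 0, then compound ip as a solution or suspension q.d. days 1-9, following NCI protocols. Weight-change difference is the mean weight change of treated mice minus that of untreated leukemic controls, both measured on day 5.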
As for `Nc1nc(N)c2nnn(C3CC(O)C(CO)C3)c2n1` (stereo not given), the Weight change is -1.1 g.

The next data set concerns L1210. As to the kind of experiment: Antineoplastic activity of compound in mice inoculated with 10e 5 L1210 leukemia cells was measured as weight change after ip administration of 200 […].
Details: not given
In kind it is functional, Mus musculus. The essentials: as §3
In turn, `Nc1nc(O)c2nnn(C3CC(O)C(CO)C3)c2n1` (stereo not given) had a Weight change of -3.2 g.

A further data set has as its system Mus musculus. Put plainly: Antineoplastic activity of compound in mice inoculated with 10e 5 L1210 leukemia cells was measured as T/C after ip administration of 100 […]. In kind it is functional.
Details: not given
The method, boiled down: as §2
With `Nc1nc(O)c2ncn([C@@H]3C[C@H](CO)[C@@H](O)C3)c2n1`, the T/C came out at 96%.

The molecule `Nc1nc(O)c2nnn(C3CC(O)C(CO)C3)c2n1` (stereo not given) registered a T/C of 100%.

The next data set deals with L1210. As to the kind of experiment: Antineoplastic activity of compound in mice inoculated with 10e 5 L1210 leukemia cells was measured as weight change after ip administration of 100 mg/kg. To be noted: route intraperitoneal. In kind it is functional, Mus musculus. The method, boiled down:
as §3
`Nc1nc(N)c2nnn(C3CC(O)C(CO)C3)c2n1` (stereo not given) had a Weight change of -0.7 g.

For another data set, the system named is Mus musculus. Put plainly: Antineoplastic activity of compound in mice inoculated with 10e 5 L1210 leukemia cells was measured as T/C after ip administration of 200 mg/kg. In kind it is functional. To be noted: route intraperitoneal. The essentials:
as §2
`Nc1nc(N)c2nnn(C3CC(O)C(CO)C3)c2n1` (stereo not given) displayed a T/C of 92%.

A further data set concerns Human alphaherpesvirus 2. Put plainly: Concentration required to inhibit HSV type 2 strain MS induced cytopathogenic affects by 50%. The format is functional.
Details: not given
The method, boiled down: as §1
For the molecule `Nc1nc(O)c2ncn([C@@H]3C[C@H](CO)[C@@H](O)C3)c2n1`, the MIC50 worked out at 0.8 µg/mL (≈ 3.02 µM).

In turn, `Cc1cn(C2CC(CO)C(O)C2O)c(=O)[nH]c1=O` (stereo not given) had an MIC50 of 7 µg/mL (≈ 27.3 µM).

The molecule `Nc1nc(O)c2nnn(C3CC(O)C(CO)C3)c2n1` (stereo not given) displayed an MIC50 of 6.9 µg/mL (≈ 25.9 µM).

Molecule `Nc1nc(N)c2nnn(C3CC(O)C(CO)C3)c2n1` (stereo not given) gave an MIC50 of 10 µg/mL (≈ 37.7 µM).

For the next data set, the system named is Human alphaherpesvirus 1. Put plainly: In vitro antiviral activity in secondary cultures of rabbit kidney cells infected with HSV type 1 strain 377. In kind it is functional.
Details: not given
The method, boiled down: (§4)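 Scored as a virus rating (VR) from inhibition of CPE caused by HSV-1 strain 377 or HSV-2 strain MS in secondary rabbit kidney cultures or Vero cells. VR ≥1.0 means definite activity, 0.5-0.9 marginal to moderate, and <0.5 usually none. Ranges are pooled from several tests.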
Consider `Nc1nc(O)c2ncn([C@@H]3C[C@H](CO)[C@@H](O)C3)c2n1`, for which the Virus rating result is listed as “>=4.6”.

For the molecule `Cc1cn(C2CC(CO)C(O)C2O)c(=O)[nH]c1=O` (stereo not given), the Virus rating was determined as 5.4.

Consider `Nc1nc(O)c2nnn(C3CC(O)C(CO)C3)c2n1` (stereo not given), for which the Virus rating turned out to be 4.2.

As to `Nc1nc(N)c2nnn(C3CC(O)C(CO)C3)c2n1` (stereo not given), the Virus rating is 4 and 4.4.

Another data set relates to Human alphaherpesvirus 2. As to the kind of experiment: In vitro antiviral activity in secondary cultures of rabbit kidney cells infected with HSV type 2 strain MS. In kind it is functional.
Details: not given
The essentials:
as §4
As to `Nc1nc(O)c2ncn([C@@H]3C[C@H](CO)[C@@H](O)C3)c2n1`, the Virus rating turned out to be 3.7.

`Cc1cn(C2CC(CO)C(O)C2O)c(=O)[nH]c1=O` (stereo not given) showed a Virus rating of 3.2.

Molecule `Nc1nc(O)c2nnn(C3CC(O)C(CO)C3)c2n1` (stereo not given) returned a Virus rating of 2.1.

`Nc1nc(N)c2nnn(C3CC(O)C(CO)C3)c2n1` (stereo not given) returned a Virus rating of 2.3.

A further data set concerns L1210. As to the kind of experiment: Antineoplastic activity of compound in mice inoculated with 10e 5 L1210 leukemia cells was measured as weight change after ip administration of 100 […].
Details: not given
The format is functional, Mus musculus. The method, boiled down: as §3
On to `Nc1nc(O)c2ncn([C@@H]3C[C@H](CO)[C@@H](O)C3)c2n1`, for which the Weight change is on record as -3.7 g.

As for `Nc1nc(O)c2nnn(C3CC(O)C(CO)C3)c2n1` (stereo not given), the Weight change is on record as -2.4 g.

A further data set deals with Mus musculus. As to the kind of experiment: Antineoplastic activity of compound in mice inoculated with 10e 5 L1210 leukemia cells was measured as T/C after ip administration of 200 […]. The format is functional.
Details: not given
The method, boiled down:
as §2
As for `Nc1nc(O)c2nnn(C3CC(O)C(CO)C3)c2n1` (stereo not given), the T/C came out at 104%.
